Active and inactive are the calls of the source. The calls are words filed in the database; no cut-off is given here.

One data set deals with MDA-MB-468. Put plainly: Induction of apoptosis in human MDA-MB-468 cells assessed as increase in caspase cleavage incubated for 48 hrs in presence of docetaxel by immunoblot analysis. The format is functional, cell-based. For orientation: In western blotting, separated proteins are transferred to a membrane and probed.
The subject of data set [1] is T47D. Put plainly: Induction of apoptosis in human T47D cells assessed as accumulation of cells with sub-G0-G1 DNA content at 1 uM incubated for 48 hrs in presence of docetaxel by flow cytometric analysis. The format is functional, cell-based.
For another data set, the system named is MDA-MB-453. Briefly: Induction of apoptosis in human MDA-MB-453 cells assessed as accumulation of cells with sub-G0-G1 DNA content at 1 uM incubated for 48 hrs in presence of docetaxel by flow cytometric analysis. The format is functional, cell-based. A general note: A flow cytometer gives signals particle by particle.
In a further data set the test system is HCC38. Briefly: Induction of apoptosis in human HCC38 cells assessed as accumulation of cells with sub-G0-G1 DNA content at 1 uM incubated for 48 hrs in presence of docetaxel by flow cytometric analysis. The format is functional, cell-based.
Data set [2] relates to HCC1143. Briefly: Induction of apoptosis in human HCC1143 cells assessed as accumulation of cells with sub-G0-G1 DNA content at 1 uM incubated for 48 hrs in presence of docetaxel by flow cytometric analysis. The format is functional, cell-based.
For data set [3], the system named is MDA-MB-231. Briefly: Induction of apoptosis in LC3 positive human MDA-MB-231 cells assessed as accumulation of cells with sub-G0-G1 DNA content at 1 uM incubated for 48 hrs in presence of docetaxel by flow cytometric analysis. The data set is classed as functional, cell-based.
For the next data set, the system named is HCC1937. Put plainly: Induction of apoptosis in human HCC1937 cells assessed as accumulation of cells with sub-G0-G1 DNA content at 1 uM incubated for 48 hrs in presence of docetaxel by flow cytometric analysis. The format is functional, cell-based.
Another data set has as its system HCC1954. Put plainly: Induction of apoptosis in human HCC1954 cells assessed as accumulation of cells with sub-G0-G1 DNA content at 1 uM incubated for 48 hrs in presence of docetaxel by flow cytometric analysis. The format is functional, cell-based.
Data set [4] has as its system NCI-H146. Put plainly: Induction of apoptosis in Bcl-xl dependent human NCI-H146 cells assessed as cytochrome C release from mitochondria at 0.1 to 1000 nM incubated for 4 hrs by immunoblot analysis. The format is functional, cell-based. The following applies: dose 0.1-1000 nM. The essentials:
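NCI-H146 cells were treated for 4 h with increasing concentrations. Mitochondrial and cytosolic fractions were separated, and cytochrome c in each was determined by immunoblotting.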

The subject of data set [5] is NCI-H146. Briefly: Induction of apoptosis in Bcl-xl dependent human NCI-H146 cells assessed as caspase 3/7 activation at 1 to 667 nM incubated for 4 hrs by immunoblot analysis. The format is functional, cell-based. The following applies: dose 1-667 nM. The essentials:
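NCI-H146 cells were incubated with increasing concentrations for 4 h, and caspase-3/7 activation was measured. Values are the mean of triplicate experiments ± SD.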

The test system of the next data set is MEF. Put plainly: Cytotoxicity against Mcl-1 knockout MEF cells assessed as reduction in cell viability incubated for 48 hrs by CellTiter-Glo cell vaibility assay. The format is toxicity, cell-based. The following applies: mouse. For orientation: Cellular ATP, detected with luciferase, serves as a proxy for viable cell number.
Data set [6] in a line: Synergistic antiproliferative activity against human HCC1500 cells assessed as reduction in cell viability by measuring bliss sum score incubated for 72 hrs in presence of docetaxel by CellTiter-Glo cell vaibility assay. The format is functional.
The subject of another data set is MCF7. Put plainly: Synergistic antiproliferative activity against human MCF7 cells expressing luciferase assessed as reduction in cell viability by measuring bliss sum score incubated for 72 hrs in presence of docetaxel by CellTiter-Glo cell vaibility assay. The format is functional.
The subject of a further data set is SK-BR-3. Briefly: Synergistic antiproliferative activity against human SK-BR-3 cells assessed as reduction in cell viability by measuring bliss sum score incubated for 72 hrs in presence of docetaxel by CellTiter-Glo cell vaibility assay. The data set is classed as functional.
The test system of data set [7] is T47D. Put plainly: Synergistic antiproliferative activity against human T47D cells assessed as reduction in cell viability by measuring bliss sum score incubated for 72 hrs in presence of docetaxel by CellTiter-Glo cell vaibility assay. The data set is classed as functional.
The subject of data set [8] is HCC1143. Put plainly: Synergistic antiproliferative activity against human HCC1143 cells assessed as reduction in cell viability by measuring bliss sum score incubated for 72 hrs in presence of docetaxel by CellTiter-Glo cell vaibility assay. The format is functional.
The test system of the next data set is NCI-H522. Briefly: Synergistic antiproliferative activity against human NCI-H522 cells assessed as reduction in cell viability by measuring bliss sum score incubated for 72 hrs in presence of docetaxel by CellTiter-Glo cell vaibility assay. The format is functional.
The next data set relates to NCI-H661. Put plainly: Synergistic antiproliferative activity against human NCI-H661 cells assessed as reduction in cell viability by measuring bliss sum score incubated for 72 hrs in presence of docetaxel by CellTiter-Glo cell vaibility assay. The format is functional.
The test system of another data set is NCI-H460. Briefly: Synergistic antiproliferative activity against human NCI-H460 cells assessed as reduction in cell viability by measuring bliss sum score incubated for 72 hrs in presence of docetaxel by CellTiter-Glo cell vaibility assay. The data set is classed as functional.
The test system of another data set is SK-OV-3. Briefly: Synergistic antiproliferative activity against human SK-OV-3 cells assessed as reduction in cell viability by measuring bliss sum score incubated for 72 hrs in presence of docetaxel by CellTiter-Glo cell vaibility assay. The data set is classed as functional.
In data set [9] the target is Apoptosis regulator Bcl-2 (Homo sapiens, UniProt P10415). Put plainly: Binding affinity to Bcl-2 (unknown origin) assessed as dissociation constant incubated for 1 hrs by TR-FRET assay.
For a further data set, the system named is NCI-H1650. Put plainly: Synergistic antitumor activity against human NCI-H1650 cells xenografted in SCID-bg mouse assessed as maximum tumor growth inhibition at 25 mg/kg, po coadministered with docetaxel once daily for 14 days relative to control. The data set is classed as functional. The following applies: NCI-H1650, 336 h, time 14 day, read-out: TGI. The essentials: (§1)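 Xenografts dosed with oral inhibitor plus intravenous docetaxel. TGImax = 100(1 − Tv/Cv), from mean treated and control tumor volumes; TGD = 100(T/C − 1), from median times to reach 1 cm3. Group size 5 mice (NCI-H747, A549-FP3, EBC-1, OVCAR-5), 8 (NCI-H358), 10 (NCI-H1650).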

Data set [10] deals with MDA-MB-231. Put plainly: Synergistic antitumor activity against LC3 positive human MDA-MB-231 cells xenografted in SCID mouse assessed as maximum tumor growth inhibition at 25 mg/kg, po coadministered with docetaxel once daily for 14 days relative to control. The data set is classed as functional. The following applies: MDA-MB-231, 336 h, time 14 day, read-out: TGI. The essentials:
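MDA-MB-231 LC3 metastatic breast cancer xenograft, 10 mice per group, with a vehicle control. Dosing: oral agent 25 mg/kg daily for 14 days; docetaxel 7.5 mg/kg iv once; combination gives both regimens. Mean tumor volumes tracked. TGImax = 100(1 − Tv/Cv) from mean treated vs control volumes. TGD = 100(T/C − 1) from median times to reach 1 cm3.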

The next data set has as its system NCI-H747. Put plainly: Antitumor activity against human NCI-H747 cells xenografted in po dosed SCID-bg mouse assessed as maximum tumor growth inhibition relative to control. The format is functional.
A further data set has as its system A549. Put plainly: Synergistic antitumor activity against 3 times passaged human A549 cells xenografted in po dosed SCID mouse assessed as tumor growth delay in presence of docetaxel relative to control. The data set is classed as functional. The essentials:
as §1

Data set [11] is described as follows: Toxicity in po dosed SCID-bg mouse assessed as tolerance. The format is organism-based. The following applies: in vivo.
Data set [12] has as its system OVCAR-5. Briefly: Antitumor activity against human OVCAR-5 xenografted in po dosed SCID mouse assessed as maximum tumor growth inhibition relative to control. The format is functional.
Data set [13] deals with OVCAR-5. Put plainly: Synergistic antitumor activity against human OVCAR-5 cells xenografted in po dosed SCID mouse assessed as maximum tumor growth inhibition in presence of docetaxel relative to control. The format is functional. The essentials:
as §1

Apoptosis regulator Bcl-2, sequence (P10415 whole entry): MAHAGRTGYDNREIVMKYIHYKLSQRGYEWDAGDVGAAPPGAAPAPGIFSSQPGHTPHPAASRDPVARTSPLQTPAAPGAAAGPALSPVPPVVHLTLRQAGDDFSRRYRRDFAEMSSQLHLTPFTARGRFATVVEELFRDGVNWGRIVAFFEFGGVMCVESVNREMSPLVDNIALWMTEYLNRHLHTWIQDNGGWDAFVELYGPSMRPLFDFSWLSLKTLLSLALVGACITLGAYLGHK

As for `CC1(C)CCC(c2ccc(Cl)cc2)=C(CN2CCN(c3ccc(C(=O)NS(=O)(=O)c4ccc(N[C@H](CCN5CCOCC5)CSc5ccccc5)c(S(=O)(=O)C(F)(F)F)c4)cc3)CC2)C1` [NAVITOCLAX], the outcome in the data set with MDA-MB-468, in the data set on T47D [1], with MDA-MB-453, in the data set on HCC38, in the data set with HCC1143 [2] and with MDA-MB-231 [3] was Active. In addition, the result in the data set on HCC1937 and in the data set with HCC1954 was Active.
Take `CN(C)CC#Cc1ccc(OCCCc2sc(N3CCc4cccc(C(=O)Nc5nc6ccccc6s5)c4C3)nc2C(=O)O)c(F)c1` [A-1155463]: the result in the data set with NCI-H146 [4] and in the data set on NCI-H146 [5] was Active. The Activity result in the data set on MEF is listed as “Toxic”. The Activity_index is 146 in [6]; 63 in the data set with MCF7; 101 in the data set with SK-BR-3; 250 with T47D [7]; 195 with HCC1143 [8]; 242 in the data set on NCI-H522. The Activity_index in the data set on NCI-H661 turned out to be 94; in the data set with NCI-H460, 105; with SK-OV-3 it was 747.
Regarding `Cc1c(-c2ccc(N3CCc4cccc(C(=O)Nc5nc6ccccc6s5)c4C3)nc2C(=O)O)cnn1CC12CC3CC(CC(C3)C1)C2`, in [9], the Ki was 6 nM. Besides, the inhibition in vivo at 25 mg/kg is 98% in the data set on NCI-H1650 and 93% with MDA-MB-231 [10]. Further, the figures for the TGI in the data set on NCI-H747, in the data set with OVCAR-5 [12] and in the data set with OVCAR-5 [13] were 50%, 34% and 57%, respectively. Besides, the results for the Activity (with A549; in data set [11]) were 131% and “Non-Toxic”, respectively.

As a reminder, the Ki is a measure of affinity in units of concentration, obtained from inhibition or displacement. The TGI is how far tumour growth fell short of that in controls.

The values above are taken from ChEMBL document CHEMBL5705901, “Exploiting selective BCL-2 family inhibitors to dissect cell survival dependencies and define improved strategies for cancer therapy” (Sci Transl Med, 2015).
